ChEMBL document CHEMBL4513216, “Probing the Open Global Health Chemical Diversity Library for Multistage-Active Starting Points for Next-Generation Antimalarials” (ACS Infect Dis, 2020)

Assay: Toxicity liver stage against HepG2, at 10uM
Type: cell-based
Set-up: test concentration 10 uM, cell line HepG2-A16-CD81EGFP
Details: human, HepG2-A16-CD81EGFP cells; read-out: INHIBITION
Procedure, shortened: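 Uninfected HepG2-A16-CD81EGFP cells, 3 × 10^3 per well, 1536-well, plated on prespotted compound at 10 μM final, parasite-free screening media added to match infected plates; puromycin 10 μM positive, DMSO 0.5% negative; run in parallel with 48 h PbLuc assay at 37 °C, 5% CO2; viability by CellTiter-Glo luminescence, normalized to controls.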

Compound	cytotoxicity at 10 µM
CCCc1nnc([C@H]2CCN(Cc3ncc[nH]3)C2)o1	-1.63%
COc1cccc(CN2CCCCCC2c2cccs2)c1O (configuration not stated)	11.4%
Cc1ccccc1OCn1ccc(C(=O)NCCN2CCOCC2)n1	8.02%
O=C(COc1ccc2c(c1)CCC2)NCc1ccco1	2.98%
CS(=O)(=O)N1CCN(C(=O)c2cc(-c3cccs3)cs2)CC1	1.8%
Cc1cc(C(F)(F)F)nn1CC(C)C(=O)Nc1ccncc1 (configuration not stated)	-2.13%
O=C(O)c1ccccc1-c1ccc(CN2CCC(CO)C2)cn1 (configuration not stated)	-1.79%
CS(=O)(=O)N1CCC(Cc2cnc(Br)cn2)CC1	13.4%
O=C(CC1CCN(CCc2ccccc2)CC1)N1CCCOCC1	-2.38%
CC(=O)Nc1cc(F)c(S(=O)(=O)N(C)CC2CCC2)c(F)c1	-54.4%
CC(OCC1CC1)C(=O)N1CCCN(c2nc3ccccc3[nH]2)CC1 (configuration not stated)	-0.657%
CC(C)OCCN1CCC(Nc2nccnc2C#N)CC1	2.72%
COC(=O)c1ccc(Cn2cccc(C(F)(F)F)c2=O)c(OC)c1	8.55%
CCN(C)S(=O)(=O)c1ccc(Cl)cc1C#N	-36.9%
O=C1CC(N(C(=O)c2ccc(-n3cccc3)cc2)C2CC2)C(=O)N1 (configuration not stated)	-1.67%
CC(CNC(=O)N1CCN(Cc2ccon2)CC1)Cc1cccs1 (configuration not stated)	-1.26%
Cc1nnc(CN(C)S(=O)(=O)c2ccc(Br)cc2Cl)n1C	12.6%
COc1cccc(OCC(=O)N(C)c2cccnc2N(C)C)c1	0.102%
Cc1nn(C)c(C)c1NC(=O)CN1CCc2c(nc(C3CC3)n2C)C1	-5.31%
CCOc1nnc(CN(C)C2CCCN(c3cccnn3)C2)s1 (configuration not stated)	-17.3%
CO[C@@H]1CO[C@@]2(CCCN(C(=O)N3CCCC3)C2)C1	-98.6%

Compound	cytotoxicity at 10 µM
COC[C@@H]1CCC[C@@]12CN(C(=O)C1CCOCC1)CCO2	-111%
Cn1cccc1C(=O)N1CCC2(CC1)CN(c1ccccc1)C(=O)CO2	-79.1%
CN(C)[C@@H]1CCN(C(=O)c2ccccn2)[C@H]1Cc1ccncc1	-63.6%
COc1cccc(C(=O)N2CCOC3(CCCN(C(C)=O)C3)C2)c1 (configuration not stated)	-68.6%
O=C(c1cnccn1)N1CCc2ncnc(C3CCOC3)c2CC1 (configuration not stated)	-81.9%
O=C(NCC1CC1)c1c2c(N3CCCC3)ncnc2n2ccccc12	-61.1%
CCOCC1CC2(CCN(C(=O)c3ncccn3)CC2)CO1 (configuration not stated)	4.93%
O=C(NCc1nncn1C1CCCCC1)C1CNCCO1 (configuration not stated)	-2.08%
Fc1cccc(-n2cc(CN3CCCCC3CCn3ccnc3)cn2)c1 (configuration not stated)	-8.55%
c1cncc(CNc2ncnc3c2CCN(Cc2ccsc2)CC3)c1	7.91%
Cc1cc(C(=O)N2C[C@H](CO)C[C@H](CN3CCOCC3)C2)nc(C)n1	9.91%
CNc1nc(N2C[C@H](NC(=O)CCOC)[C@@H](C3CC3)C2)nc2c1CCC2	9.62%
Cc1nnc(SCCCNC(=O)c2ccc3c(c2)OCO3)s1	8.8%
CCOc1cc(CNCc2ncc[nH]2)c(Cl)cc1OC(C)C	5.45%
COc1coc(CN2CCCC3(CCC(=O)N(CC4CC4)C3)C2)cc1=O (configuration not stated)	-34.4%
Cc1ncccc1OC1(C(=O)NCCc2ccccn2)CCNCC1	1.83%
O=C(c1ccc(F)c(F)c1)N1CCC(Cn2cc(CO)nn2)CC1	5.95%
CCc1cc(NCCNc2ccncc2C)n2nc(C)c(C)c2n1	3.29%
CC(C(=O)O)N1CCc2onc(-c3ccc4c(c3)OCO4)c2C1 (configuration not stated)	-6.46%
OCCCc1nncn1-c1cccc(C(F)(F)F)c1	6.74%
Cc1cc(CC(C)NC2CCN(CC(C)C)CC2)[nH]n1 (configuration not stated)	-8.32%

Compound	cytotoxicity at 10 µM
CCCN1CCCn2nc(CNC(=O)C3CCOC3)cc2C1 (configuration not stated)	0.237%
CCc1nccn1CCC(=O)N1CC[C@@H](c2ccc(F)cc2)[C@H](O)C1	-7.79%
O=C(CC1CCCC1)N1CCC2(CC1)[C@H](O)C[C@@H]2O	2.3%
CCc1nc2c(c(NCc3nc(-c4cccnc4)no3)n1)CCNCC2	5.85%
CN(C)c1ccccc1C(=O)N1CCCC(c2cccc(C(=O)O)c2)C1 (configuration not stated)	-6.11%
CC(C)OCCCNC(=O)C1CCC(=O)N(C2CCCC2)C1 (configuration not stated)	-5.92%
Cc1ncc(C(=O)N2C[C@H](CO)C[C@H](CN3CCOCC3)C2)c(=O)[nH]1	-10.4%
CCN(CC)C(=O)[C@@H]1C[C@@H](N)CN1c1nc(N2CCCC2)nc(C)c1C	-6.9%
CC(Cc1ccccn1)N(C)C(=O)c1ncc[nH]1 (configuration not stated)	3.04%
CC(O)CN1CC2(CCC1=O)CCN(Cc1cc(F)ccc1Cl)CC2 (configuration not stated)	6.89%
COc1ccc(Cl)cc1S(=O)(=O)N(C)CC(=O)Nc1cccnc1	0.192%
COc1ccc(Cl)cc1S(=O)(=O)N(C)CC(=O)Nc1ccccc1	-2.76%
COc1cccc(-n2cc(CN(C)C(=O)c3cnc(O)cn3)cn2)c1	-14.7%
Cc1cccc(-c2nc(C)nn2CC(=O)NC(C)C2CC2)c1 (configuration not stated)	-0.502%
CCc1nccn1C1CCCN(C(=O)c2ccc(-n3ccnc3)cc2)C1 (configuration not stated)	-10.8%
CC1CCCN(Cc2ccc(OCc3nccn3C)cc2)C1 (configuration not stated)	-11.8%
Cc1cccc(CNC(=O)CCc2c(C)nc3cc(O)nn3c2C)n1	-4.03%
Cc1cc(CN2CCC(N(C)Cc3noc(C4CC4)n3)C2)no1 (configuration not stated)	5.35%
Cc1csc(CNC(=O)N2CCN(Cc3ccco3)CC2)n1	0.702%
Cc1nccc(-c2cccc(NCC(=O)N3CCOCC3)c2)n1	-0.269%
CN(Cc1cccc(O)c1)C(=O)Nc1cccnc1N1CCCC1	-0.565%

Compound	cytotoxicity at 10 µM
O=C1COc2cc(C(=O)NS(=O)(=O)c3ccc(F)cc3F)ccc2N1	-6.21%
COc1ncccc1C(=O)NC1CCOc2ccccc21 (configuration not stated)	-6.25%
Cc1ccc(CNCC2CNc3cc(C)nn3C2)cn1 (configuration not stated)	-7.07%
Cc1ccc(NC2CCN(C(=O)CCOCC(F)(F)F)CC2)nn1	-2.78%
CN1CCCN(C(=O)NCCOc2ccc3c(c2)OCO3)CC1	-17.5%
CC(=O)N1CCN(CC(C)(O)c2cccc(C(F)(F)F)c2)CC1 (configuration not stated)	-14.6%
COc1ccccc1CC(=O)NS(C)(=O)=O	-7.31%
O=C(O)c1cc(NS(=O)(=O)c2cccc(Cl)c2F)ccc1Cl	-4.92%
CCn1nc2c(cc1=O)CN(Cc1nc(CCOC)no1)CC2	-9.24%
COc1cc(CNCc2c(C(C)C)nn(C)c2N(C)C)ccn1	0.504%
Cn1nc2c(cc1=O)CN(Cc1nnc(C3CC3)o1)CC2	4.28%
COc1cc2cc(C)c(SCCN3CCCC3)nc2cc1OC	-7.48%
Cc1ncsc1CN1C[C@@H]2COC[C@]2(C(=O)NCc2ccccn2)C1	-108%
COCC(=O)NC1CC2(CCN(CCO)CC2)c2ccccc21 (configuration not stated)	-109%
Cc1ccc(CN2CC[C@H]3C(=O)N(Cc4cccnc4)CCO[C@H]3C2)o1	-88.7%
O=C1NC2(CCNCC2)CC1c1ccncc1 (configuration not stated)	-60.7%
CN(C)[C@@H]1CCN(C(=O)c2ccco2)[C@H]1Cc1cnn(C)c1	-81.9%
O=C([C@H]1CCCO1)N1CC[C@H](O)[C@@H]1Cc1ccncc1	6.38%
O=C(NC1CC1)C1[C@H]2CN(Cc3ccc(-c4cc[nH]n4)s3)C[C@@H]12 (some centres not stated)	6.27%
